# MT1-MMP act inh: blockers of MT1-MMP proenzyme processing, primary screen, HT1080 RFP-PRO-GFP cells, GFP/RFP fluorescence; Matrix metalloproteinase-14 (Homo sapiens), P50281; GFP/RFP ratio fluorescence, overnight; percent of plate control window, DMSO zero; GFP/RFP ratio change, % at 20 µM; 360,000 tested, 0.061% active; AID 651647, 2012;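 active means GFP/RFP ratio change of at least 30% with cell ATP level not reduced by more than half and red fluorescence within 50% of control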
#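 Material: RFP-PRO-GFP reporter HT1080 cells. Dosing: single-point 20 µM compound, 1% DMSO. Controls: DMSO and RFP-L50D-GFP cell wells. Timing: cells overnight before dosing, compound overnight, 37 °C, 5% CO2. Measure: GFP/RFP fluorescence ratio.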
# GC-A act: GC-A stimulated cGMP production enhancers – HEK293 GC-A cells, cGMP TR-FRET, EC30 ANP, primary screen; 370,000 tested, 0.14% active; Atrial natriuretic peptide receptor 1 (Homo sapiens), P16066; activation, % at 10 µM; 0% at EC30 ANP, 100% saturating ANP; in the data active means activation above about 40%
# Target sequence (P16066 whole entry, looked up): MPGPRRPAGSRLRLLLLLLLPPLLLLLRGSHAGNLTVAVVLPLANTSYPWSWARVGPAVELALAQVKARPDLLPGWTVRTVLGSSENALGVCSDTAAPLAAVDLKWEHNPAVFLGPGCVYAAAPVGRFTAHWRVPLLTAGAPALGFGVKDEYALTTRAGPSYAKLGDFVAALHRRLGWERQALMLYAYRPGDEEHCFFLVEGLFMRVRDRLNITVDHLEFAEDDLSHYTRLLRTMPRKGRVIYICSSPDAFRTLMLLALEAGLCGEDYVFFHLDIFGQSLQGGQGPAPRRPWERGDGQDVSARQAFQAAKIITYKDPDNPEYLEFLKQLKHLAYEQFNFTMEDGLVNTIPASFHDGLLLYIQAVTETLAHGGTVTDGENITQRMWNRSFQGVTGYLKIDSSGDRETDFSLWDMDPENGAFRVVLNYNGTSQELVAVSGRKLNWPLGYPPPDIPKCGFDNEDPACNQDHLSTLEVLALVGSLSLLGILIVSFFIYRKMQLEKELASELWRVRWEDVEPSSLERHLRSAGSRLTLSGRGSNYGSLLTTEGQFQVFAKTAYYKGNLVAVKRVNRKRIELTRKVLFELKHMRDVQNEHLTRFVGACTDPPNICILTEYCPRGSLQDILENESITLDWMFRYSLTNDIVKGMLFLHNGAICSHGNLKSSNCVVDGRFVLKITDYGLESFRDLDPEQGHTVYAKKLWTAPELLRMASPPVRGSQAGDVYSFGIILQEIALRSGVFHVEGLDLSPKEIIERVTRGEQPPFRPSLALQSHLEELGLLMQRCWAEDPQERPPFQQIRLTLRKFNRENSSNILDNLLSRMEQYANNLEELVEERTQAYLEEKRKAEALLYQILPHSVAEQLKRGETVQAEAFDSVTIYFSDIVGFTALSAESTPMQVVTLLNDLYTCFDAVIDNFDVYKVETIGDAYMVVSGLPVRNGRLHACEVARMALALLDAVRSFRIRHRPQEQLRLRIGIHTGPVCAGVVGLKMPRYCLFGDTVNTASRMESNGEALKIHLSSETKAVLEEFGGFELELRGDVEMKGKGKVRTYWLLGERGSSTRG
# TbMetRS inhib: T. brucei MetRS inhibitors, primary screen, biochemical, luminescence; inhibition, % at 11.9 µM; purified T. brucei MetRS, ATP depletion, Kinase-Glo luminescence; AID 624268, 2012; 360,000 tested, 0.4% active;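 active means inhibition above a per-plate cutoff of the control wells' mean inhibition plus 3 SD, cut at about 5.5% in these data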;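 further: 0% = DMSO wells median and 100% = median of wells with control inhibitor compound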
#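 Material – parasite MetRS enzyme · Medium – HEPES-MgCl2-KCl buffer plus DTT, spermine, BSA, pyrophosphatase · Reagent – ATP, methionine and E. coli bulk tRNA substrates · Times – 15 min enzyme-compound preincubation, 2 h reaction, 10 min detection, 25 °C · Measured by – luminescence of leftover ATP · Evaluation – percent inhibition relative to median high and low control wells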
# A1 inh: caspase 3/7 activation in MEF A1-2A-BIM cells, primary screen, A1 inhibitor project, cell-based, luminescence, HTS; caspase activation, % (test concentration not listed); 330,000 tested, 0.066% active; AID 2462, 2010; Caspase-Glo 3/7 luminescence, 3 h; percent of clofoctol response, vehicle zero;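 active means over half of replicate activation scores above 10%, or exactly half above 10 with the replicate mean above 10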
# GC-B act: human GC-B receptor activators, primary screen, HEK293 GC-B cells, cGMP TR-FRET, EC30 CNP. 0% at EC30 CNP, 100% saturating CNP. activation, % at 10 µM. Atrial natriuretic peptide receptor 2 (Homo sapiens), P20594. 370,000 tested, 0.11% active;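 active means activation at 10 µM reaching about 35% in either raw or pattern-adjusted values, limit read from the data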
# SKN-1 block: suppressors of acrylamide-induced Pgst-4::GFP reporter in worms, primary screen, SKN-1 inhibitor project, whole organism, uHTS, GFP/RFP fluorescence ratio, strain VP596. 360,000 tested, 0.49% active. inhibition, % at 21.8 µM. C. elegans VP596 Pgst-4::GFP/RFP ratio, 24 h;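 active means interference check ratio from 0.5 to 1.5 plus GFP to RFP signal ratio inhibition reaching or exceeding a fixed threshold, cut at about 30% in these data, passing the limit was not always enough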
# Tb MetRS conf: T. brucei MetRS inhibitors, confirmation, biochemical, luminescence; AID 624412, 2012; inhibition, % at 11.9 µM; shares compounds with TbMetRS inhib; 1,400 tested, 93% active; T. brucei MetRS enzyme, luminescence (ATP depletion); in the data active means inhibition above about 7%
# Jurkat tox: Jurkat T cell cytotoxicity, cytotoxicity control for T. brucei MetRS inhibitor project, luminescence, high throughput; AID 624413, 2012; 1,400 tested, 12% active; inhibition, % at 8.3 µM; shares compounds with TbMetRS inhib; Jurkat cells viability, ATP luminescence; in the data active means inhibition above about 15%;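 further: 0% = vehicle and 100% = reference inhibitor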
# TbMetRS FP orth: T. brucei MetRS inhibitors, orthogonal assay for T. brucei MetRS inhibitor project, biochemical, fluorescence polarization; shares compounds with TbMetRS inhib; purified T. brucei MetRS; inhibition, % at 11.9 µM; 1,400 tested, 44% active; AID 651607, 2012; in the data active means inhibition above about 17%;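 further: 0% = vehicle wells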
# * marks the source's active call; other numbers are inactive results; ? = inconclusive; . = not tested or not shown. Only some compounds are listed: those with a hit (about 1.1% of all), similar ones and a draw of the others.
SMILES,MT1-MMP act inh,GC-A act,TbMetRS inhib,A1 inh,GC-B act,SKN-1 block,Tb MetRS conf,Jurkat tox,TbMetRS FP orth
Cc1cc2c(c(=O)n1CCN(C)C)C(c1ccc(Cl)cc1)C(C#N)=C(N)O2 (stereo not drawn),2,-5,0,0,-2,20,.,.,.
CCCC1CCC2(CCC(=O)N2CCSc2ccccc2)CC1 (stereo not drawn),.,1,.,.,-1,.,.,.,.
O=C1CC2(CCN(C(=O)C(=O)c3c[nH]c4ccccc34)CC2)Oc2ccccc21,-16,-5,20*,-1,-1,7,33*,-4,18*
O=C(CCS(=O)(=O)c1ccccc1)Nc1ccc(F)cc1F,.,0,.,.,-5,.,.,.,.
CN(C)CCOCCOc1ccc(Cl)cc1Br,2,2,5.7*,0,1,5,9.5*,4,8
c1ccc(CCNc2ccnc3cc4ccccc4cc23)cc1,8,-18,84*,.,-16,3,92*,81*,83*
Cc1ccc2nc(C3CCCN(C(=O)NCc4ccccc4)C3)[nH]c2c1 (stereo not drawn),-4,0,15*,0,8,-17,23*,-3,9
COc1cc(C2C(C#N)=C(N)Oc3cc(N(C)C)ccc32)cc2c1OCO2 (stereo not drawn),-326,-15,19*,0,-7,5,2,82*,7
COc1cc(C2C(C#N)=C(N)Oc3cc(O)ccc32)cc2c1OCO2 (stereo not drawn),-15,53*,14*,0,0,-11,3,36*,4
O=C(NC(Cc1ccccc1)c1nc2ccccc2[nH]1)c1ccc(Cl)c([N+](=O)[O-])c1 (stereo not drawn),-3,-22,20*,0,-8,7,26*,11,12
COc1ccc(CCC(=O)NCCc2nc3ccccc3[nH]2)cc1,-3,-3,9.4*,2,-3,-22,16*,-4,1
O=C(CSc1nnc2ccc(-c3ccc(Br)cc3)nn12)NCC1CCCO1 (stereo not drawn),2,-1,8.0*,?,6,11,33*,1,12
Cc1nnsc1SCCNC(=O)Nc1ccc(Cl)cc1,0,0,6.5*,1,1,3,12*,11,15
Cc1ccc(NC2=NC(c3ccc(F)cc3)n3c(nc(C)cc3=O)N2)c(C)c1 (stereo not drawn),-3,16,-1,0,20,7,.,.,.
CC(C)CCC(CCNCc1ccccn1)c1ccc2c(c1)OCO2 (stereo not drawn),.,-50,0,1,-17,-7,.,.,.
CCOc1ccc(-n2c(SCC(=O)Nc3ccc(S(=O)(=O)Nc4cc(C)nc(C)n4)cc3)nnc2-c2ccc(OC)cc2)cc1,.,0,.,.,4,.,.,.,.

# From PubChem
